Drawing on ChEMBL document CHEMBL3272242, “Sulfamylurea hypoglycemic agents. 6. High-potency derivatives” (J Med Chem, 1976), this text covers Activity for 27 molecules.

The experiment deals with Rattus norvegicus. Briefly: Hypoglycemic activity in 18 to 24 hrs-fasted rat assessed as reduction in blood glucose at 5 mg/kg, ip measured after 1 hr relative to saline-treated control. Format: functional. The arrangement: scale not given: the % may be the effect or the level left. The note with it: route intraperitoneal. The gist of the method: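 Unanesthetized male Charles River rats (200–250 g), fasted 18–24 h, in groups of five or six. Single ip dose. Tail-vein blood drawn before dosing and 1 h after. Glucose measured by ferricyanide reduction micromethod on an autoanalyzer. Value is the percent fall in blood glucose at 1 h versus a saline-treated control group. Significance levels are p < 0.05, 0.01 and 0.001.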
Turning to `COc1ccc(Cl)cc1C(=O)NCC1CCN(S(=O)(=O)NC(=O)NC2CCCCC2)CC1.O`, the Activity came to 20%.

As to `CCCCCCNC(=O)NS(=O)(=O)N1CCC(CNC(=O)c2cc(Cl)ccc2OC)CC1`, the Activity was determined as 17%. The value for `COc1ccc(NC(=O)NS(=O)(=O)N2CCC(CCNC(=O)c3cc(Cl)ccc3OC)CC2)cc1.O` was 27%; that for `COc1ccc(Cl)cc1C(=O)NCCC1CCN(S(=O)(=O)NC(=O)NC23CC4CC(CC(C4)C2)C3)CC1` was 29%. The value for `COc1ccc(Cl)cc1C(=O)NCCC1CCN(S(=O)(=O)NC(=O)NN2CCCCCC2)CC1` was 36%; that for `O=C(NC1CCCCC1)NS(=O)(=O)N1CCC(CCNC(=O)C(F)(F)F)CC1` was 13%. The value for `CCCNC(=O)NS(=O)(=O)N1CCC(CCNC(=O)c2cc(C(F)(F)F)nn2C)CC1` was 11%. On to `O=C(NC1CCCCC1)NS(=O)(=O)N1CCC(CCNC(=O)c2csnn2)CC1`, for which the Activity was found to be 19%.

For `Cc1ncccc1C(=O)NCCC1CCN(S(=O)(=O)NC(=O)NC2CCCCC2)CC1`, the Activity is listed as 16%. The figure for `O=C(NC1CCCCC1)NS(=O)(=O)N1CCC(CCNC(=O)C2Oc3ccccc3O2)CC1` is 8%; for `O=C(NC1CCCCC1)NS(=O)(=O)N1CCC(CCNC(=O)c2ccc3ccccc3n2)CC1` it is 11%. With `O.O=C(NC1CCCCC1)NS(=O)(=O)N1CCC(CCNC(=O)c2ccnc3ccccc23)CC1`, the Activity is given as 16%. The figure for `COc1ccc2nccc(C(=O)NCCC3CCN(S(=O)(=O)NC(=O)NC4CCCCC4)CC3)c2c1.O` is 15%; for `COc1ncccc1C(=O)NCCC1CCN(S(=O)(=O)NC(=O)NCC2CCCO2)CC1` (configuration not stated) it is 16%; for `COc1ncccc1C(=O)NCCC1CCN(S(=O)(=O)NC(=O)NCC2CCCCO2)CC1` (configuration not stated) it is 12%. The figure for `CCOCCNC(=O)NS(=O)(=O)N1CCC(CCNC(=O)c2cccnc2OC)CC1` is 7%; for `Cn1cc(C(=O)NCCC2CCN(S(=O)(=O)NC(=O)NC34CC5CC(CC(C5)C3)C4)CC2)c(=O)n(C)c1=O.O` it is 27%; for `COc1ccc(Cl)cc1C(=O)NCC1CCN(S(=O)(=O)NC(=O)NC[C@@H]2C[C@@H]3C=C[C@@H]2C3)CC1` (relative stereo) it is 15%. The figure for `COc1ccc(Cl)cc1C(=O)NCCC1CCN(S(=O)(=O)NC(=O)NC[C@@H]2C[C@@H]3CC[C@@H]2O3)CC1` (relative stereo) is 30%; for `COc1ccc(Cl)cc1C(=O)NCCC1CCN(S(=O)(=O)NC(=O)NC[C@H]2C[C@@H]3CC[C@@H]2O3)CC1.O` (relative stereo) it is 27%.

`O=C(NC[C@@H]1C[C@@H]2C=C[C@@H]1C2)NS(=O)(=O)N1CCC(CCNC(=O)C(F)(F)F)CC1` (relative stereo): the Activity turned out to be 22%.

Take `Cc1cccc(C(=O)NCCC2CCN(S(=O)(=O)NC(=O)NC[C@@H]3C[C@@H]4C=C[C@@H]3C4)CC2)n1` (relative stereo): the Activity is 20%. The value for `Cc1ncccc1C(=O)NCCC1CCN(S(=O)(=O)NC(=O)NC[C@@H]2C[C@@H]3C=C[C@@H]2C3)CC1.O` (relative stereo) was 16%; that for `COc1ccncc1C(=O)NCCC1CCN(S(=O)(=O)NC(=O)NC[C@@H]2C[C@@H]3C=C[C@@H]2C3)CC1` (relative stereo) was 14%; that for `O=C(NC[C@@H]1C[C@@H]2C=C[C@@H]1C2)NS(=O)(=O)N1CCC(CCNC(=O)c2ccc3ccccc3n2)CC1` (relative stereo) was 21%.

On to `COc1ccc2nccc(C(=O)NCCC3CCN(S(=O)(=O)NC(=O)NC[C@@H]4C[C@@H]5C=C[C@@H]4C5)CC3)c2c1` (relative stereo), for which the Activity is given as 10%. The figure for `COc1ncccc1C(=O)NCCC1CCN(S(=O)(=O)NC(=O)NC[C@H]2C[C@@H]3C=C[C@@H]2C3)CC1` (relative stereo) is 20%.
